Source: ChEMBL document CHEMBL4261537, “Synthesis and pharmacological evaluation of multi-functional homoisoflavonoid derivatives as potent inhibitors of monoamine oxidase B and cholinesterase for the treatment of Alzheimer's disease” (Medchemcomm, 2017)

What was measured:
[1] = target: T1, Amine oxidase [flavin-containing] A (Homo sapiens, UniProt P21397); test: Inhibition of recombinant human MAO-A assessed as reduction in H2O2 production at 100 uM using p-tyramine as substrate preincubated for 15 mins followed by substrate addition by Amplex red reagent based fluorescence assay
T1 sequence (P21397 whole entry): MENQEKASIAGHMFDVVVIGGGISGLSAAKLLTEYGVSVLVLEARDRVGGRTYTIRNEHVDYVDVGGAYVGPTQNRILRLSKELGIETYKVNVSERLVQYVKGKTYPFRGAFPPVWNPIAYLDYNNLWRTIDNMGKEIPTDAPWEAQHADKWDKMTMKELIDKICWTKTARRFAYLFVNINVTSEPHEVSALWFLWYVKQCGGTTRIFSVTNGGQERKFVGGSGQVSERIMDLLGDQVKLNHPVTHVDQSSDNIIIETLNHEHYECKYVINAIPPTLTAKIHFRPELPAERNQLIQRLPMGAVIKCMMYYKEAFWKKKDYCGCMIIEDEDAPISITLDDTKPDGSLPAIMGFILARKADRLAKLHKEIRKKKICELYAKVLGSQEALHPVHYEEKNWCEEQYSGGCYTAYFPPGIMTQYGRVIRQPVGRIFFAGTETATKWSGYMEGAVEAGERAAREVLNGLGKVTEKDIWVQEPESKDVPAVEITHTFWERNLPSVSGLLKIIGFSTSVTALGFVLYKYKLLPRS
How it was run: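 Human MAO-A or MAO-B, each set to the same control reaction velocity. Preincubated with compound 15 min at 37°C in the dark, in sodium phosphate buffer with DMSO. Then 200 μM Amplex Red (final) added with 1 U/mL HRP and 1 mM p-tyramine. Resorufin fluorescence read at 37°C (ex 545/em 590 nm), background from enzyme-free wells subtracted. Run in triplicate, mean ± SD.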

[2] = target: T2, Amine oxidase [flavin-containing] B (Homo sapiens, UniProt P27338); test: Inhibition of recombinant human MAO-B assessed as reduction in H2O2 production using p-tyramine as substrate preincubated for 15 mins followed by substrate addition by Amplex red reagent based fluorescence assay
T2 sequence (P27338 whole entry): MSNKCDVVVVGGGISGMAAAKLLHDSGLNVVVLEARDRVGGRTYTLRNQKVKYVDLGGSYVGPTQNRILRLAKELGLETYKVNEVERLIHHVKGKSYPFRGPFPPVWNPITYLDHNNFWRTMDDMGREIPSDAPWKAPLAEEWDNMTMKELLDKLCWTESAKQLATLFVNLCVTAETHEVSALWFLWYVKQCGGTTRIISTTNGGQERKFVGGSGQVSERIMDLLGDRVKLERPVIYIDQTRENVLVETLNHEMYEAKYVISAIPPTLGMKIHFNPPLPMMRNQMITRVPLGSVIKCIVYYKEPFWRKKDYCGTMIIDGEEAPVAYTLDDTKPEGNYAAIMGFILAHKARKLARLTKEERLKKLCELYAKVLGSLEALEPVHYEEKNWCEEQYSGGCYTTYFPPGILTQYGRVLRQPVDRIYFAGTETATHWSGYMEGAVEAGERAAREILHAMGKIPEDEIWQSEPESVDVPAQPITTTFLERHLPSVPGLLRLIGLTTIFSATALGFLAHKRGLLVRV
How it was run: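 Human MAO-A or MAO-B, each set to the same control reaction velocity. Preincubated with compound 15 min at 37°C in the dark, in sodium phosphate buffer with DMSO. Then 200 μM Amplex Red (final) added with 1 U/mL HRP and 1 mM p-tyramine. Run in triplicate, mean ± SD.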

Homo sapiens = species: Homo sapiens; test: Selectivity index, ratio of IC50 for recombinant human MAO-A to IC50 for recombinant human MAO-B
[3] = Selectivity index, ratio of IC50 for equine serum BuChE to IC50 for electric eel AChE
Cholinesterase = Cholinesterase (Equus caballus, UniProt P81908); test: Inhibition of equine serum BuChE using S-butyrylthiocholine iodide as substrate preincubated for 5 mins followed by substrate addition measured at 1 to 3 mins time interval by Ellman's method; assay type: ADME
Acetylcholinesterase = Acetylcholinesterase (Electrophorus electricus, UniProt O42275); test: Inhibition of electric eel AChE using acetylthiocholine iodide as substrate preincubated for 5 mins followed by substrate addition measured at 1 to 3 mins time interval by Ellman's method
[4] = target: T1, Amine oxidase [flavin-containing] A; test: Inhibition of recombinant human MAO-A assessed as reduction in H2O2 production using p-tyramine as substrate preincubated for 15 mins followed by substrate addition by Amplex red reagent based fluorescence assay

Chain of Cholinesterase (P81908 whole entry): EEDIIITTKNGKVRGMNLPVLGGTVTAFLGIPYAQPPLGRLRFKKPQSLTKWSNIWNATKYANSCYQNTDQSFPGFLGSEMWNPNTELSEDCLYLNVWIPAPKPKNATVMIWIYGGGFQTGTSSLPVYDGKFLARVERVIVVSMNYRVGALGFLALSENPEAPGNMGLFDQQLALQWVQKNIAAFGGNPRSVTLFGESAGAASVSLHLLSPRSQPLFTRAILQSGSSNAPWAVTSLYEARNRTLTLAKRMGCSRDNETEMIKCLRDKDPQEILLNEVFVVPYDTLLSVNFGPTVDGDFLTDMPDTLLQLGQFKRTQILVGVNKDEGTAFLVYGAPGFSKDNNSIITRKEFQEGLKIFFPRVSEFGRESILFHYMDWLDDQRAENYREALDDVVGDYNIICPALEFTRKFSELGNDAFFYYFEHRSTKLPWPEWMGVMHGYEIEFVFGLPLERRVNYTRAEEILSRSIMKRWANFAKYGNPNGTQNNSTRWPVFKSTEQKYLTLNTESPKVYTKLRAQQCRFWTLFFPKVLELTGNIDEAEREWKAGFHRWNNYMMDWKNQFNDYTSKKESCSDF
Chain of Acetylcholinesterase (O42275 whole entry): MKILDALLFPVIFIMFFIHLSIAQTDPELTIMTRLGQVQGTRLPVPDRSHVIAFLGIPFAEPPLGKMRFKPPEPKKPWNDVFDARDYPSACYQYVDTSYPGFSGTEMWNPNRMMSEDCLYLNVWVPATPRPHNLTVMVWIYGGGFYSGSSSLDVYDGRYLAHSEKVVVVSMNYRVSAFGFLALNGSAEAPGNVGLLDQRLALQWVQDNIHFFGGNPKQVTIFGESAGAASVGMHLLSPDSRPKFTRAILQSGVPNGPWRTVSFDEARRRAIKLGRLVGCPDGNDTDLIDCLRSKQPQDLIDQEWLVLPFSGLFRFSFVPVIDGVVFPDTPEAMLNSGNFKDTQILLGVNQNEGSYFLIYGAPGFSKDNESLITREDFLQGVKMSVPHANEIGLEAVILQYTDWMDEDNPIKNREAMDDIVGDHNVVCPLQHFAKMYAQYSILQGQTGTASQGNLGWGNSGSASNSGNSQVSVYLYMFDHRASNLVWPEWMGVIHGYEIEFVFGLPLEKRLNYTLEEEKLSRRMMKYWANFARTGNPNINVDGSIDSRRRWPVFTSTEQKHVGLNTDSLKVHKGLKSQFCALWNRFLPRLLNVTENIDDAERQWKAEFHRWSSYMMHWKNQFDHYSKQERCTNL

## CN(CCCOc1ccc(/C=C2\COc3ccccc3C2=O)cc1)Cc1ccccc1
[1]
  inhibition (INH): Not Active
[2]
  IC50: 0.88 µM
Homo sapiens
  Ratio IC50: > 114
[3]
  Ratio IC50: 0.369
Cholinesterase
  IC50: 19.3 µM
Acetylcholinesterase
  IC50: 52.3 µM

## CCN(CC)CCOc1ccccc1/C=C1\COc2ccccc2C1=O
[1]
  inhibition (INH): Not Active
[2]
  IC50: 43.8 µM
Homo sapiens
  Ratio IC50: > 2.64
[3]
  Ratio IC50: 0.176
Cholinesterase
  IC50: 11.5 µM
Acetylcholinesterase
  IC50: 65.3 µM

## CN(C)CCCCOc1ccc(/C=C2\COc3ccccc3C2=O)cc1
[1]
  inhibition (INH): Not Active
[2]
  IC50: 0.756 µM
Homo sapiens
  Ratio IC50: > 132
[3]
  Ratio IC50: 1.54
Cholinesterase
  IC50: 18.9 µM
Acetylcholinesterase
  IC50: 12.3 µM

## CN(C)CCCOc1ccccc1/C=C1\COc2ccccc2C1=O
[1]
  inhibition (INH): Not Active
[2]
  IC50: > 100 µM
Homo sapiens
  Ratio IC50: > 1
[3]
  Ratio IC50: 0.116
Cholinesterase
  IC50: 8.74 µM
Acetylcholinesterase
  IC50: 75.1 µM

## CN1CCN(CCCCOc2ccc(/C=C3\COc4ccccc4C3=O)cc2)CC1
[1]
  inhibition (INH): Not Active
[2]
  IC50: 16.4 µM
Homo sapiens
  Ratio IC50: > 6.1
[3]
  Ratio IC50: 0.799
Cholinesterase
  IC50: 10.4 µM
Acetylcholinesterase
  IC50: 13 µM

## CCN(CC)CCCOc1ccc(/C=C2\COc3ccccc3C2=O)cc1
[2]
  IC50: 0.166 µM
Homo sapiens
  Ratio IC50: 379
[4]
  IC50: 62.9 µM
[3]
  Ratio IC50: 2.58
Cholinesterase
  IC50: 8.27 µM
Acetylcholinesterase
  IC50: 3.2 µM

## CCN(CC)CCCOc1cccc(/C=C2\COc3ccccc3C2=O)c1
[2]
  IC50: 18.2 µM
Homo sapiens
  Ratio IC50: 3.55
[4]
  IC50: 64.7 µM
[3]
  Ratio IC50: 0.0732
Cholinesterase
  IC50: 1.03 µM
Acetylcholinesterase
  IC50: 14.1 µM

## O=C1/C(=C/c2ccc(OCCN3CCN(Cc4ccccc4)CC3)cc2)COc2ccccc21
[1]
  inhibition (INH): Not Active
[2]
  IC50: 97.5 µM
Homo sapiens
  Ratio IC50: > 1.03
[3]
  Ratio IC50: 1.5
Cholinesterase
  IC50: 31.5 µM
Acetylcholinesterase
  IC50: 21 µM

## CN(CCOc1ccc(/C=C2\COc3ccccc3C2=O)cc1)Cc1ccccc1
[1]
  inhibition (INH): Not Active
[2]
  IC50: 2.28 µM
Homo sapiens
  Ratio IC50: > 43.8
[3]
  Ratio IC50: 2.14
Cholinesterase
  IC50: 41.5 µM
Acetylcholinesterase
  IC50: 19.3 µM

## CN(C)CCCOc1ccc(/C=C2\COc3ccccc3C2=O)cc1
[1]
  inhibition (INH): Not Active
[2]
  IC50: 0.0438 µM
Homo sapiens
  Ratio IC50: > 2280
[3]
  Ratio IC50: 3.9
Cholinesterase
  IC50: 20.3 µM
Acetylcholinesterase
  IC50: 5.21 µM

## CCN(CCOc1ccc(/C=C2\COc3ccccc3C2=O)cc1)Cc1ccccc1
[1]
  inhibition (INH): Not Active
[2]
  IC50: 4.29 µM
Homo sapiens
  Ratio IC50: > 23.3
[3]
  Ratio IC50: 38.3
Cholinesterase
  IC50: 49.4 µM
Acetylcholinesterase
  IC50: 1.29 µM

## CN1CCN(CCCCCCOc2ccc(/C=C3\COc4ccccc4C3=O)cc2)CC1
[1]
  inhibition (INH): Not Active
[2]
  IC50: 6.24 µM
Homo sapiens
  Ratio IC50: > 16.1
[3]
  Ratio IC50: 0.843
Cholinesterase
  IC50: 27.3 µM
Acetylcholinesterase
  IC50: 32.3 µM

## CN(C)CCOc1ccccc1/C=C1\COc2ccccc2C1=O
[1]
  inhibition (INH): Not Active
[2]
  IC50: > 100 µM
Homo sapiens
  Ratio IC50: > 1
[3]
  Ratio IC50: 0.154
Cholinesterase
  IC50: 10 µM
Acetylcholinesterase
  IC50: 65.3 µM

## CN(C)CCCCCCOc1ccc(/C=C2\COc3ccccc3C2=O)cc1
[2]
  IC50: 3.22 µM
Homo sapiens
  Ratio IC50: 12.1
[4]
  IC50: 39.1 µM
[3]
  Ratio IC50: 0.712
Cholinesterase
  IC50: 9.12 µM
Acetylcholinesterase
  IC50: 12.8 µM

## CCN(CCCCCCOc1ccc(/C=C2\COc3ccccc3C2=O)cc1)Cc1ccccc1
[1]
  inhibition (INH): Not Active
[2]
  IC50: > 100 µM
Homo sapiens
  Ratio IC50: > 1
[3]
  Ratio IC50: 2.36
Cholinesterase
  IC50: 40 µM
Acetylcholinesterase
  IC50: 17 µM

## CCN(CCCOc1ccc(/C=C2\COc3ccccc3C2=O)cc1)Cc1ccccc1
[2]
  IC50: 1.59 µM
[3]
  Ratio IC50: 0.583
Cholinesterase
  IC50: 17.2 µM
Acetylcholinesterase
  IC50: 29.4 µM

## CN1CCN(CCCOc2ccc(/C=C3\COc4ccccc4C3=O)cc2)CC1
[1]
  inhibition (INH): Not Active
[2]
  IC50: 22.7 µM
Homo sapiens
  Ratio IC50: > 4.41
[3]
  Ratio IC50: 1.53
Cholinesterase
  IC50: 15.4 µM
Acetylcholinesterase
  IC50: 10.1 µM
